Activity calls are given as the source filed them. No cut-off for these calls is given here.
Tests used:
Mus musculus [1] = assay: Neurotoxicity in albino Carworth Farms No.1 mouse assessed as motor impairment at 30 mg/kg, ip after 0.5 hrs by rotarod test; assay type: toxicity, organism-based; design: dose 30 mg/kg, route intraperitoneal; conditions: in vivo
Summary of the method: (§1)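 Rotorod neurotoxicity in mice at 6 r.p.m. Compound given i.p. (30, 100, 300 mg/kg) in 0.5% methylcellulose; tested at 30 min and 4 h. Impairment is inability to keep equilibrium on the rod for a given time; scored as impaired/tested.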

Mus musculus [2] = assay: Neurotoxicity in albino Carworth Farms No.1 mouse assessed as motor impairment at 100 mg/kg, ip after 0.5 hrs by rotarod test; assay type: toxicity, organism-based; design: dose 100 mg/kg, route intraperitoneal; conditions: in vivo; summary of the method: as §1
Mus musculus [3] = assay: Neurotoxicity in albino Carworth Farms No.1 mouse assessed as motor impairment at 300 mg/kg, ip after 0.5 hrs by rotarod test; assay type: toxicity, organism-based; design: dose 300 mg/kg, route intraperitoneal; conditions: in vivo; summary of the method: as §1
Mus musculus [4] = assay: Anticonvulsant activity in albino Carworth Farms No.1 mouse assessed as protection against subcutaneous metrazol-induced seizure at 30 mg/kg, ip after 0.5 hrs; assay type: functional, organism-based; design: dose 30 mg/kg
Summary of the method: (§2)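 Mouse scMET test. Compound given i.p. (30, 100 or 300 mg/kg) in 0.5% methylcellulose. Pentylenetetrazole 85 mg/kg (CD97) given s.c. at 0.5 or 4 h, then mice observed for 30 min. Protection is absence of clonic spasms; scored as protected/tested.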

Mus musculus [5] = assay: Anticonvulsant activity in albino Carworth Farms No.1 mouse assessed as protection against subcutaneous metrazol-induced seizure at 30 mg/kg, ip after 4 hrs; assay type: functional, organism-based; design: dose 30 mg/kg; summary of the method: as §2
Mus musculus [6] = assay: Anticonvulsant activity in albino Carworth Farms No.1 mouse assessed as protection against subcutaneous metrazol-induced seizure at 100 mg/kg, ip after 0.5 hrs; assay type: functional, organism-based; design: dose 100 mg/kg; summary of the method: as §2
Mus musculus [7] = assay: Anticonvulsant activity in albino Carworth Farms No.1 mouse assessed as protection against subcutaneous metrazol-induced seizure at 100 mg/kg, ip after 4 hrs; assay type: functional, organism-based; design: dose 100 mg/kg; summary of the method: as §2
Mus musculus [8] = assay: Anticonvulsant activity in albino Carworth Farms No.1 mouse assessed as protection against subcutaneous metrazol-induced seizure at 300 mg/kg, ip after 0.5 hrs; assay type: functional, organism-based; design: dose 300 mg/kg; summary of the method: as §2
Mus musculus [9] = assay: Anticonvulsant activity in albino Carworth Farms No.1 mouse assessed as protection against subcutaneous metrazol-induced seizure at 300 mg/kg, ip after 4 hrs; assay type: functional, organism-based; design: dose 300 mg/kg; summary of the method: as §2
Mus musculus [10] = assay: Anticonvulsant activity in albino Carworth Farms No.1 mouse assessed as protection against maximal electroshock-induced seizure at 30 mg/kg, ip after 0.5 hrs; assay type: functional, organism-based; design: dose 30 mg/kg
Summary of the method: (§3)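 Mouse MES test with compound given i.p. (30, 100 or 300 mg/kg) in 0.5% methylcellulose; tested at 0.5 and 4 h. Corneal stimulus of 50 mA at 60 Hz for 0.2 s, electrodes primed with 0.5% butacaine in 0.9% NaCl. Protection is abolition of hindlimb tonic extension; scored as protected/tested.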

Mus musculus [11] = assay: Anticonvulsant activity in albino Carworth Farms No.1 mouse assessed as protection against maximal electroshock-induced seizure at 30 mg/kg, ip after 4 hrs; assay type: functional, organism-based; design: dose 30 mg/kg; summary of the method: as §3
Mus musculus [12] = assay: Anticonvulsant activity in albino Carworth Farms No.1 mouse assessed as protection against maximal electroshock-induced seizure at 100 mg/kg, ip after 0.5 hrs; assay type: functional, organism-based; design: dose 100 mg/kg; summary of the method: as §3
Mus musculus [13] = assay: Anticonvulsant activity in albino Carworth Farms No.1 mouse assessed as protection against maximal electroshock-induced seizure at 100 mg/kg, ip after 4 hrs; assay type: functional, organism-based; design: dose 100 mg/kg; summary of the method: as §3
Mus musculus [14] = assay: Anticonvulsant activity in albino Carworth Farms No.1 mouse assessed as protection against maximal electroshock-induced seizure at 300 mg/kg, ip after 0.5 hrs; assay type: functional, organism-based; design: dose 300 mg/kg; summary of the method: as §3
Mus musculus [15] = assay: Anticonvulsant activity in albino Carworth Farms No.1 mouse assessed as protection against maximal electroshock-induced seizure at 300 mg/kg, ip after 4 hrs; assay type: functional, organism-based; design: dose 300 mg/kg; summary of the method: as §3
Mus musculus [16] = assay: Neurotoxicity in albino Carworth Farms No.1 mouse assessed as motor impairment at 30 mg/kg, ip after 4 hrs by rotarod test; assay type: toxicity, organism-based; design: dose 30 mg/kg, route intraperitoneal; conditions: in vivo; summary of the method: as §1
Mus musculus [17] = assay: Neurotoxicity in albino Carworth Farms No.1 mouse assessed as motor impairment at 300 mg/kg, ip after 4 hrs by rotarod test; assay type: toxicity, organism-based; design: dose 300 mg/kg, route intraperitoneal; conditions: in vivo; summary of the method: as §1
Mus musculus [18] = assay: Anticonvulsant activity in ip dosed albino Carworth Farms No.1 mouse assessed as protection against maximal electroshock-induced seizure after 0.25 hrs; assay type: functional; conditions: albino Carworth Farms No.1, ip
Summary of the method: (§4)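 Mouse quantification at the time of peak effect, compound given i.p. in 0.5% methylcellulose. Groups of at least eight mice received varied doses until at least two points fell between 100 and 0% response. ED50 (MES, scMET) and TD50 (rotorod) with 95% CI by probit analysis (Finney). PI = TD50/ED50 MES.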

Mus musculus [19] = assay: Anticonvulsant activity in ip dosed albino Carworth Farms No.1 mouse assessed as protection against subcutaneous metrazol-induced seizure after 0.25 hrs; assay type: functional; conditions: albino Carworth Farms No.1, 0.25 h; summary of the method: as §4
Mus musculus [20] = assay: Anticonvulsant activity in ip dosed albino Carworth Farms No.1 mouse assessed as time needs to show peak effect for protection against maximal electroshock-induced seizure; assay type: functional
Mus musculus [21] = assay: Anticonvulsant activity in ip dosed albino Carworth Farms No.1 mouse assessed as protection against electric-current for 3 secs-induced seizure after 0.25 hrs by 6Hz minimal clonic seizure test; assay type: functional; conditions: albino Carworth Farms No.1, ip
Mus musculus [22] = assay: Anticonvulsant activity in ip dosed albino Carworth Farms No.1 mouse assessed as time needs to show peak effect for electric-current for 3 secs-induced seizure after 0.25 hrs by 6Hz minimal clonic seizure test; assay type: functional
Rattus norvegicus [23] = assay: Anticonvulsant activity in po dosed albino Sprague-Dawley rat assessed as protection against subcutaneous metrazol-induced seizure after 0.25 hrs; assay type: functional
Summary of the method: (§5)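 Rats dosed orally, compound in 0.5% methylcellulose. MES at 150 mA, 60 Hz, 0.2 s; scMET with pentylenetetrazole 70 mg/kg s.c. plus 30 min observation; rotorod for toxicity.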

[24] = Neurotoxicity in po dosed albino Sprague-Dawley rat assessed as motor impairment after 0.25 hrs by rotarod test; assay type: toxicity, organism-based; conditions: in vivo; summary of the method: as §5
Rattus norvegicus [25] = assay: Anticonvulsant activity in po dosed albino Sprague-Dawley rat assessed as time needs to show peak effect for protection against maximal electroshock-induced seizure after 0.25 hrs; assay type: functional; summary of the method: as §5
[26] = Neurotoxicity in ip dosed albino Carworth Farms No.1 mouse assessed as motor impairment after 0.25 hrs by rotarod test; assay type: toxicity, organism-based; conditions: Carworth Farms No.1 (albino), in vivo
Summary of the method: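 Mouse quantification at the time of peak effect, compound given i.p. in 0.5% methylcellulose. Groups of at least eight mice received varied doses until at least two points fell between 100 and 0% response. PI = TD50/ED50 MES.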

Mus musculus [27] = assay: Anticonvulsant activity in albino Carworth Farms No.1 mouse assessed as protection against electric-current for 3 secs-induced seizure at 100 mg/kg, ip after 0.5 hrs by 6Hz minimal clonic seizure test; assay type: functional
Summary of the method: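 6 Hz psychomotor seizure test in mice. Compound given i.p. as a suspension in 0.5% methylcellulose. Corneal stimulation at 32 mA, 0.2-ms monopolar rectangular pulses at 6 Hz for 3 s, from a constant-current device. Tests run 0.25–4 h after dosing. A mouse counted as protected if it resumed normal exploratory behaviour within 10 s; scored as protected/tested.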

Row | SMILES | Activity (Mus musculus [1]) | Activity (Mus musculus [2]) | Activity (Mus musculus [3]) | Activity (Mus musculus [4]) | Activity (Mus musculus [5]) | Activity (Mus musculus [6]) | Activity (Mus musculus [7]) | Activity (Mus musculus [8]) | Activity (Mus musculus [9]) | Activity (Mus musculus [10]) | Activity (Mus musculus [11]) | Activity (Mus musculus [12]) | Activity (Mus musculus [13]) | Activity (Mus musculus [14]) | Activity (Mus musculus [15]) | Activity (Mus musculus [16]) | Activity (Mus musculus [17]) | ED50 (Mus musculus [18]) [mg/kg] | ED50 (Mus musculus [19]) [mg/kg] | Time (Mus musculus [22]) [h] | further results
1 | C[C@@H]1C(=O)NC(=O)[C@@H]2CCCN12 | Non-toxic | Non-toxic | Non-toxic | inactive | inactive | inactive | inactive | inactive | inactive | inactive | inactive | inactive | inactive | inactive | inactive | Non-toxic | Non-toxic |  |  |  | 
2 | COC[C@@H](NC(C)=O)C(=O)NCc1ccccc1 [LACOSAMIDE] |  |  |  |  |  |  |  |  |  |  |  |  |  |  |  |  |  | 4.46 | > 25 | 0.5 | Time (Mus musculus [20]): 0.5 h; ED50 (Mus musculus [21]): 9.99 mg/kg; ED50 (Rattus norvegicus [23]): > 250 mg/kg; TD50 at 0.25 h [24]: > 500 mg/kg; Time (Rattus norvegicus [25]): 0.5 h
3 | CCC1(c2ccccc2)C(=O)NC(=O)NC1=O [PHENOBARBITAL] |  |  |  |  |  |  |  |  |  |  |  |  |  |  |  |  |  | 21.8 | 13.2 | 0.5 | Time (Mus musculus [20]): 1 h; ED50 (Mus musculus [21]): 14.8 mg/kg; ED50 (Rattus norvegicus [23]): 11.6 mg/kg; TD50 at 0.25 h [24]: 61.1 mg/kg; Time (Rattus norvegicus [25]): 5 h
4 | CC[C@@H](C(N)=O)N1CCCC1=O |  |  |  |  |  |  |  |  |  |  |  |  |  |  |  |  |  |  |  | 1 | TD50 at 0.25 h [26]: > 500 mg/kg
5 | O=C1[C@@H]2CCCN2[C@H](c2ccccc2)C(=O)N1Cc1ccccc1 | Non-toxic | Non-toxic | Non-toxic | inactive | inactive | inactive | inactive | inactive | inactive | inactive | inactive | inactive | inactive | inactive | inactive | Non-toxic | Non-toxic |  |  |  | 
6 | COC(=O)[C@@H](c1ccccc1)N1CCC[C@H]1C(N)=O |  |  | Toxic |  |  |  |  |  |  |  |  |  |  |  |  |  |  |  |  |  | Activity (Mus musculus [27]): Active

— ChEMBL document CHEMBL1909525, “Synthesis and anticonvulsant activity of novel 2,6-diketopiperazine derivatives. Part 1: perhydropyrrole[1,2-a]pyrazines” (Eur J Med Chem, 2011)
